Activity calls are given as the source filed them. The rule behind the calls is not given here.
Legend:
Stromelysin-1 = Stromelysin-1 (Homo sapiens, UniProt P08254); assay: Inhibition of MMP3 (unknown origin) using fluorescently-labeled substrate measured every min for 1 min
Stromelysin-2 = Stromelysin-2 (Homo sapiens, UniProt P09238); assay: Inhibition of MMP10 (unknown origin) using fluorescently-labeled substrate measured every min for 1 min
[1] = Cytotoxicity against human THLE2 cells assessed as decrease in cell viability after 72 hrs by luminescence assay; assay type: cell-based; conditions: THLE-2 cells, read-out: LC50
In short: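 Healthy human hepatic THLE-2 line; compounds incubated with cells for 72 hours, then viability measured. Cytotoxicity reported as LC50.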

[2] = Therapeutic index, ratio of LC50 for human THLE2 cells to EC50 for antifibrinolytic activity in human whole blood; assay type: toxicity
In short: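 THLE-2 healthy hepatic cells were exposed to compound for 72 hours and cell viability was read to give LC50. Antifibrinolytic EC50 came from thromboelastography in triplicate or duplicate. The index is LC50 relative to EC50, expressed in log units.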

[3] = target: T1, Matrilysin (Homo sapiens) (UniProt P09237); assay: Inhibition of recombinant human MMP7 at 10 uM after 45 mins by fluorescence assay
T1 sequence (whole entry): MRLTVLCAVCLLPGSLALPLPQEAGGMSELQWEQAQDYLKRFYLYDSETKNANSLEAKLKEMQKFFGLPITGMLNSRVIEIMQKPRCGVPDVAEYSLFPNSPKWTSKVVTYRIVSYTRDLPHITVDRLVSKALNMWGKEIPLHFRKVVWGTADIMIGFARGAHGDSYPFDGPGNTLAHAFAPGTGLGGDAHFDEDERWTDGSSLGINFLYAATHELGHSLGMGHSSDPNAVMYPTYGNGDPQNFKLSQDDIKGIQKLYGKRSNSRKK

[4] = target: Matrix metalloproteinase-14 (Homo sapiens) (UniProt P50281); assay: Inhibition of recombinant human MMP14 at 10 uM after 60 mins by fluorescence assay
[5] = Solubility of the compound in saline solution at 10 mM; assay type: physicochemical; conditions: buffer, 10000 µM
Mus musculus [6] = assay: Antifibrinolytic activity in tPA-induced C57Bl6 mouse hyperfibrinolytic tail bleeding model assessed as bleeding time at 1 mg/kg, iv administered for 5 mins post tPA challenge for 5 mins measured up to 30 mins by spectrophotometric method (reference value: 29.28 +/- 0.4 min); assay type: functional
[7] = target: Tissue-type plasminogen activator (Homo sapiens) (UniProt P00750); assay: Effect on tPA (unknown origin) activity at 0.01 to 10 uM incubated for 15 mins
[8] = target: Prothrombin (Homo sapiens) (UniProt P00734); assay: Effect on human plasma thrombin activity at 0.01 to 10 uM using S2238 as substrate incubated for 15 mins followed by substrate addition measured after 30 mins
Homo sapiens = species on record: Homo sapiens; assay: Effect on plasminogen/tPA (unknown origin) activity assessed as plasmin generation at 0.01 to 10 uM using S2251 as substrate incubated for 15 mins followed by substrate addition measured after 30 mins
Mus musculus [9] = species on record: Mus musculus; assay: Potency index, ratio of bleeding time for tranexamic acid to bleeding time for test compound in tPA-induced C57Bl6 mouse hyperfibrinolytic tail bleeding model; assay type: functional

Stromelysin-2, sequence (P09238 whole entry): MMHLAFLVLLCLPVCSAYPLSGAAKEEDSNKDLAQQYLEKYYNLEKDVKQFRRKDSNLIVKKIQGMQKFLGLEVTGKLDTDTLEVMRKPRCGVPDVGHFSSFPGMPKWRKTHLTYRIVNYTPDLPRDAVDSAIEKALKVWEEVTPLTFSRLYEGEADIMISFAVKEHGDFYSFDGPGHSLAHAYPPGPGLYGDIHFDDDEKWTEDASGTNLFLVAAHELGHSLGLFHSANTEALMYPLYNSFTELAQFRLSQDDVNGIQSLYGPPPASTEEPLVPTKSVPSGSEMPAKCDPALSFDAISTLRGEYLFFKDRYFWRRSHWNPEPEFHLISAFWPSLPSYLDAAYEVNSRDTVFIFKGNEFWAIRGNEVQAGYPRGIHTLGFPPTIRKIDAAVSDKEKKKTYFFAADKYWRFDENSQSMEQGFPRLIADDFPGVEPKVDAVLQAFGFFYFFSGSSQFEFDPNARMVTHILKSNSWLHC
Stromelysin-1, sequence (P08254 whole entry): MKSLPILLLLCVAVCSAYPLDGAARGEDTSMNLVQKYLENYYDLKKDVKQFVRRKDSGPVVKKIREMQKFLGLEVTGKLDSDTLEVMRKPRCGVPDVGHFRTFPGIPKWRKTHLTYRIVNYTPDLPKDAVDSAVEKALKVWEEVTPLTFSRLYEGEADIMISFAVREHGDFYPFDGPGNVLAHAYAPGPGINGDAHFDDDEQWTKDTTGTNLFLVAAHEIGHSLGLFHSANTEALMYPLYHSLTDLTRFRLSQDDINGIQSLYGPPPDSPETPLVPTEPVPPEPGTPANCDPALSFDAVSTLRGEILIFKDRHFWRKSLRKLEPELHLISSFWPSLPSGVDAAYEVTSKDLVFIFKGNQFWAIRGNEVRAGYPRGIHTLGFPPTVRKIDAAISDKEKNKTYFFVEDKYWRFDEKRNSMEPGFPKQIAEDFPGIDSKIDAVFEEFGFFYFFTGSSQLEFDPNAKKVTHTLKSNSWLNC
Tissue-type plasminogen activator (Homo sapiens), sequence (P00750 36-562 limits assumed): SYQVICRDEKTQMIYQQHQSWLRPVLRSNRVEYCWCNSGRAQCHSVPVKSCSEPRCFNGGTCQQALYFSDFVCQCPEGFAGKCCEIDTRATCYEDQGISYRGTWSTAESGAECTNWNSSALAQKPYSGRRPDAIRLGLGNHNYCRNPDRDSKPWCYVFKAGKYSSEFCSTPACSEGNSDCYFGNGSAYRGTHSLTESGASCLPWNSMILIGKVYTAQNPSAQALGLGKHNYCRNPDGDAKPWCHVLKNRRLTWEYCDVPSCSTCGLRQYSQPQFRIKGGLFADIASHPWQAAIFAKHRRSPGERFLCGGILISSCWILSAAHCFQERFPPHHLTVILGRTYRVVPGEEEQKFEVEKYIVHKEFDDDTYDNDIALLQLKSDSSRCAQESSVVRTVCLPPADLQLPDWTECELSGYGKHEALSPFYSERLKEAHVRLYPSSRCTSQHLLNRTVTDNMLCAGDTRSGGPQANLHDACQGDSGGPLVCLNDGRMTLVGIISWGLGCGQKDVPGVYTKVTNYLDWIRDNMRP

| Compound | IC50 (Stromelysin-1) [µM] | IC50 (Stromelysin-2) [µM] | further results |
| --- | --- | --- | --- |
| Nc1ccccc1NC(=O)C1(S(=O)(=O)c2ccc(Oc3ccc(OC(F)(F)F)cc3)c(Cl)c2)CCC2(CCNCC2)C1 (stereo not drawn) | > 10 | > 10 | – |
| COc1ccc(Oc2ccc(S(=O)(=O)C3(C(=O)Nc4ccccc4N)CCC4(CCNCC4)C3)cc2Cl)cc1 (stereo not drawn) | > 10 | > 10 | – |
| Nc1ccccc1NC(=O)C1(S(=O)(=O)c2ccc(Oc3ccc(OC(F)(F)F)cc3)cc2)CCC2(CCNCC2)C1 (stereo not drawn) | > 10 | > 10 | CC50 at 72 h [1]: 7.22 µM; log(ratio) [2]: 0.904 |
| O=C(Oc1ccccc1)C1(S(=O)(=O)c2ccc(Oc3ccc(OC(F)(F)F)cc3)cc2)CCC2(CCNCC2)C1 (stereo not drawn) | > 10 | > 10 | CC50 at 72 h [1]: 3.9 µM; log(ratio) [2]: 0.637 |
| COc1ccc(S(=O)(=O)C2(C(=O)Nc3ccccc3N)CCC3(CCNCC3)C2)cc1Cl (stereo not drawn) | > 10 | > 10 | – |
| O=C(Nc1ccccn1)C1(S(=O)(=O)c2ccc(Oc3ccc(OC(F)(F)F)cc3)cc2)CCC2(CCNCC2)C1 (stereo not drawn) | > 10 | > 10 | – |
| C#CCCCN1CCC2(CC1)CCC(C(=O)Nc1ccccc1N)(S(=O)(=O)c1ccc(C(=O)c3ccccc3)cc1)C2 (stereo not drawn) | > 10 | > 10 | CC50 at 72 h [1]: 43.5 µM; inhibition [3]: inactive; inhibition [4]: inactive |
| Nc1ccccc1NC(=O)C1(S(=O)(=O)c2ccccc2NC2CCCCC2)CCC2(CCNCC2)C1 (stereo not drawn) | > 10 | > 10 | solubility [5]: Soluble |
| Nc1ccccc1NC(=O)C1(S(=O)(=O)c2ccc(NC3CCCCC3)cc2)CCC2(CCNCC2)C1 (stereo not drawn) | > 10 | > 10 | CC50 at 72 h [1]: 43.8 µM; solubility [5]: Soluble; Time (Mus musculus [6]): 6.58 min; log(ratio) [2]: >= 2.039 |
| CNC(=O)NC(=O)C1(S(=O)(=O)c2ccc(Oc3ccc(OC(F)(F)F)cc3)cc2)CCC2(CCNCC2)C1 (stereo not drawn) | > 10 | > 10 | CC50 at 72 h [1]: 16.2 µM; solubility [5]: Soluble; Time (Mus musculus [6]): 20.24 min; log(ratio) [2]: >= 1.607 |
| COc1ccc(S(=O)(=O)C2(C(=O)Nc3cc(-c4ccccc4)ccc3N)CCC3(CCNCC3)C2)cc1Cl (stereo not drawn) | > 10 | > 10 | – |
| O=C(Nc1nccs1)C1(S(=O)(=O)c2ccc(Oc3ccc(OC(F)(F)F)cc3)cc2)CCC2(CCNCC2)C1 (stereo not drawn) | > 10 | > 10 | – |
| O=S(=O)(c1ccc(Oc2ccc(OC(F)(F)F)cc2)cc1)C1CCC2(CCNCC2)C1 (stereo not drawn) | > 10 | > 10 | – |
| O=S(=O)(c1ccc(Oc2ccc(OC(F)(F)F)cc2)cc1)C1(CO)CCC2(CCNCC2)C1 (stereo not drawn) | > 10 | > 10 | – |
| O=C(O)C1(S(=O)(=O)c2ccc(Oc3ccc(OC(F)(F)F)cc3)cc2)CCC2(CCNCC2)C1 (stereo not drawn) | > 10 | > 10 | – |
| COC(=O)C1(S(=O)(=O)c2ccc(Oc3ccc(OC(F)(F)F)cc3)cc2)CCC2(CCNCC2)C1 (stereo not drawn) | > 10 | > 10 | – |

| Compound | IC50 (Stromelysin-1) [µM] | IC50 (Stromelysin-2) [µM] | further results |
| --- | --- | --- | --- |
| CNC(=O)NC(=O)C1(S(=O)(=O)c2ccc(OC)c(Cl)c2)CCC2(CCNCC2)C1 (stereo not drawn) | > 10 | > 10 | – |
| O=C(Nc1ccccc1O)C1(S(=O)(=O)c2ccc(Oc3ccc(OC(F)(F)F)cc3)cc2)CCC2(CCNCC2)C1 (stereo not drawn) | > 10 | > 10 | – |
| O=C(OCc1ccccc1)C1(S(=O)(=O)c2ccc(Oc3ccc(OC(F)(F)F)cc3)cc2)CCC2(CCNCC2)C1 (stereo not drawn) | > 10 | > 10 | – |
| Nc1ccc(-c2ccccc2)cc1NC(=O)C1(S(=O)(=O)c2ccc(Oc3ccc(OC(F)(F)F)cc3)cc2)CCC2(CCNCC2)C1 (stereo not drawn) | > 10 | > 10 | CC50 at 72 h [1]: 3.53 µM; log(ratio) [2]: >= 0.946 |
| CCCN1CCC2(CC1)CCC(C(=O)Nc1ccccc1N)(S(=O)(=O)c1ccc(Oc3ccc(OC(F)(F)F)cc3)cc1)C2 (stereo not drawn) | > 10 | > 10 | Activity [7]: inactive; Activity [8]: inactive; Activity (Homo sapiens): inactive; CC50 at 72 h [1]: 3.94 µM; Time (Mus musculus [6]): 3.61 min; inhibition [3]: inactive; inhibition [4]: inactive; log(ratio) [2]: >= 0.993; fold change (FC) (Mus musculus [9]): 3 |
| CON(C)C(=O)C1(S(=O)(=O)c2ccc(Oc3ccc(OC(F)(F)F)cc3)cc2)CCC2(CCNCC2)C1 (stereo not drawn) | > 10 | > 10 | – |
| CS(=O)(=O)NC(=O)C1(S(=O)(=O)c2ccc(Oc3ccc(OC(F)(F)F)cc3)cc2)CCC2(CCNCC2)C1 (stereo not drawn) | > 10 | > 10 | – |
| Nc1ccc(F)cc1NC(=O)C1(S(=O)(=O)c2ccc(Oc3ccc(OC(F)(F)F)cc3)cc2)CCC2(CCNCC2)C1 (stereo not drawn) | > 10 | > 10 | – |
| NC(=O)C1(S(=O)(=O)c2ccc(Oc3ccc(OC(F)(F)F)cc3)cc2)CCC2(CCNCC2)C1 (stereo not drawn) | > 10 | > 10 | – |
| COc1ccc(N)c(NC(=O)C2(S(=O)(=O)c3ccc(Oc4ccc(OC(F)(F)F)cc4)cc3)CCC3(CCNCC3)C2)c1 (stereo not drawn) | > 10 | > 10 | – |
| Cc1ccc(-c2ccc(N)c(NC(=O)C3(S(=O)(=O)c4ccc(Oc5ccc(OC(F)(F)F)cc5)cc4)CCC4(CCNCC4)C3)c2)o1 (stereo not drawn) | > 10 | > 10 | – |
| CNC(=O)NC(=O)C1(S(=O)(=O)c2ccc(Oc3ccc(OC)cc3)c(Cl)c2)CCC2(CCNCC2)C1 (stereo not drawn) | > 10 | > 10 | – |
| CN(C)S(=O)(=O)NC(=O)C1(S(=O)(=O)c2ccc(Oc3ccc(OC(F)(F)F)cc3)cc2)CCC2(CCNCC2)C1 (stereo not drawn) | > 10 | > 10 | – |
| Nc1ccc(-c2cccs2)cc1NC(=O)C1(S(=O)(=O)c2ccc(Oc3ccc(OC(F)(F)F)cc3)cc2)CCC2(CCNCC2)C1 (stereo not drawn) | > 10 | > 10 | CC50 at 72 h [1]: 2.8 µM; log(ratio) [2]: 0.493 |
| O=C1CN(C(=O)C2(S(=O)(=O)c3ccc(Oc4ccc(OC(F)(F)F)cc4)cc3)CCC3(CCNCC3)C2)CCN1 (stereo not drawn) | > 10 | > 10 | – |
| CCCN1CCC2(CC1)CCC(C(=O)NC(=O)NC)(S(=O)(=O)c1ccc(Oc3ccc(OC(F)(F)F)cc3)cc1)C2 (stereo not drawn) | > 10 | > 10 | – |
